≈ marks a conversion by molar mass, not a printed value.
Legend:
[1] = Cytotoxicity against human C19 cells after 24 hrs by MTT assay; type: functional, cell-based; conditions: C19, 24 h
Outline: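 Thawed C-19 leukemia cells were grown 48 h in IMDM with penicillin, streptomycin and L-glutamate at 37 °C, 5% CO₂. Plated at 10,000 cells/well in IMDM, held 24 h, then treated 24 h with 0.1–300 µM (0.1% DMSO); DMSO control row. MTT (5 mg/mL in PBS, 20 µL/well) for 2 h, dissolved in DMSO, A490. IC50 from sigmoidal fit of percent survival.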

[2] = Cytotoxicity against human Caov3 cells after 24 hrs by MTT assay; type: functional, cell-based; conditions: Caov-3, 24 h
Outline: (§1)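 Cells were grown 72 h in DMEM/F12 with penicillin, streptomycin and L-glutamate, trypsinized and counted. Plated at 10,000 cells/well in IMDM, held 24 h at 37 °C, 5% CO₂, then treated 24 h with 0.1–300 µM (0.1% DMSO); DMSO control row. MTT (5 mg/mL in PBS, 20 µL/well) for 2 h, dissolved in DMSO, A490. Sigmoidal-fit IC50 from percent survival.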

[3] = Cytotoxicity against human WM266.4 cells after 24 hrs by MTT assay; type: functional, cell-based; conditions: WM 266-4, 24 h; outline: as §1
Streptococcus pyogenes = assay: Antibacterial activity against Streptococcus pyogenes measured after overnight incubation by spectrophotometry; type: functional, organism-based
Outline: (§2)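 Bacteria were grown overnight at 37 °C in Luria broth, subcultured to OD 0.1 and grown 2 h more. Culture was added to cuvettes holding 0.1–300 µM test agent (0.3% DMSO). Controls were DMSO and streptomycin: 0.500 µg/mL for P. aeruginosa, 0.0625 µg/mL for the others. Shaken at 37 °C with OD read every 2.5 h in duplicate to about 7.5 h. IC50 from sigmoidal fit, mean of three trials.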

Staphylococcus aureus = assay: Antibacterial activity against Staphylococcus aureus measured after overnight incubation by spectrophotometry; type: functional, organism-based; outline: as §2
[4] = system: Mycolicibacterium smegmatis; assay: Antibacterial activity against Mycobacterium smegmatis measured every 2.5 hrs by spectrophotometry; type: functional, organism-based
Outline: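 M. smegmatis MC²155 was grown 48 h at 37 °C with shaking in 7H9 complete medium with Tween, diluted 1:1000 and grown overnight. It was then subcultured to OD 0.1 and grown 2 h. Exposed to 0.1–300 µM (0.3% DMSO), with DMSO and streptomycin 0.250 µg/mL controls. Shaken at 37 °C, OD read every 2.5 h in duplicate to about 7.5 h. Sigmoidal-fit IC50, mean of three trials.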

Pseudomonas aeruginosa = assay: Antibacterial activity against Pseudomonas aeruginosa measured after overnight incubation by spectrophotometry; type: functional, organism-based; outline: as §2
Candida albicans = assay: Antibacterial activity against Candida albicans measured every 2.5 hrs by spectrophotometry; type: functional, organism-based
Outline: (§3)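 Yeasts were grown overnight at 30 °C: S. cerevisiae in synthetic dextrose medium, C. albicans wild-type diploid in WYPD with glucose. Subcultured to OD 0.1 and grown 2 h. Exposed to 0.1–300 µM (0.3% DMSO), with DMSO and caspofungin 1 µg/mL controls. Shaken at 30 °C, OD read every 2.5 h in duplicate to about 7.5 h. Sigmoidal-fit IC50, mean of three trials.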

Saccharomyces cerevisiae = assay: Antibacterial activity against Saccharomyces cerevisiae measured every 2.5 hrs by spectrophotometry; type: functional, organism-based; outline: as §3
Escherichia coli = assay: Antibacterial activity against Escherichia coli measured after overnight incubation by spectrophotometry; type: functional, organism-based; outline: as §2
P388 = assay: Growth inhibition of mouse P388 cells at 10 uM; type: functional; conditions: read-out: GI

c1ccc2c(-c3nccc4c3[nH]c3ccccc34)c[nH]c2c1
IC50 [1]: 15.6 µg/mL (≈ 55.1 µM) | IC50 [2]: 24.9 µg/mL (≈ 87.9 µM) | IC50 [3]: 27.5 µg/mL (≈ 97.1 µM) | IC50 (Streptococcus pyogenes): 3.4 µg/mL (≈ 12 µM) | IC50 (Staphylococcus aureus): 6.4 µg/mL (≈ 22.6 µM) | IC50 [4]: 3.6 µg/mL (≈ 12.7 µM) | IC50 (Pseudomonas aeruginosa): 27.7 µg/mL (≈ 97.8 µM) | IC50 (Candida albicans): > 30 µg/mL | IC50 (Saccharomyces cerevisiae): > 300 µg/mL | IC50 (Escherichia coli): 12.3 µg/mL (≈ 43.4 µM) | inhibition of growth at 10 µM (P388): 38%

Reference: ChEMBL document CHEMBL3351516, “Efficient synthesis of eudistomin U and evaluation of its cytotoxicity” (Bioorg Med Chem Lett, 2014)
